# Assay outcomes (PubChem BioAssay)
# VIM-2 inhibitor: blocks Pseudomonas aeruginosa VIM-2 metallo-beta-lactamase | 0.89% of 290,000 active | purified VIM-2, nitrocefin hydrolysis, epi-absorbance fluorescence | AID 1527 | inhibition, % at 5.6 µM;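 active = inhibition above the mean of all tested compounds plus 3 SD, cutoff set per screening run, cut at about 7.5% in these data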;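 also: red hydrolysis product quenches plate fluorescence so inhibitors raise well fluorescence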
# MEKK3 PB1 HTS: modulators (inhibitors or enhancers) of MEK5 binding to human MEKK3 PB1 domain | Q99759 | bead-based flow cytometry, Alexa488-MEK5 binding to MEKK3; actives lie on both sides; 0 = blocked by unlabeled MEK5, 100 = vehicle | binding response (% of control), % at 10 µM | 1.4% of 290,000 active | AID 1529;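 active = binding response more than 3 SD above or below the average of its plate-row segment, actives on both sides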;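 also: Alexa488 bead fluorescence after subtracting the streptavidin-only scavenger bead signal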
# Target sequence (Q99759 whole entry, looked up, the tested form may be a part): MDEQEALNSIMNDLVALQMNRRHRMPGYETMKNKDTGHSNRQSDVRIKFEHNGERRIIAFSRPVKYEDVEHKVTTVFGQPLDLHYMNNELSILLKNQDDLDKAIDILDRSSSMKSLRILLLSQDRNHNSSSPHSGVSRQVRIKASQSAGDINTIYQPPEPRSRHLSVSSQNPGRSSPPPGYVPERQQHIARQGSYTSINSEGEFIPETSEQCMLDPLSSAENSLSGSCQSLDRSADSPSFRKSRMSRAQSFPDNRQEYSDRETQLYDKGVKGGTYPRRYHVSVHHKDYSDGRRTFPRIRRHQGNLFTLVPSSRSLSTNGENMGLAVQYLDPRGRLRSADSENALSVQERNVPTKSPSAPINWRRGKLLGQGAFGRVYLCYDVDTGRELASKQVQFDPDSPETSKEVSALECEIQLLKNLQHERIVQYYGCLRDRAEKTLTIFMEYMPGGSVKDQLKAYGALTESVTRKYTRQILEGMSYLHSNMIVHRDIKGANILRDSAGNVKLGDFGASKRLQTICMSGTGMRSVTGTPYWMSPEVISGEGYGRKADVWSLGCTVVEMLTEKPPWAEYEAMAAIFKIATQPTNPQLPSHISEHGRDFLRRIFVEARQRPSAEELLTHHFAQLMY
# MEKK2mut PB1 HTS: signal of MEK5 binding to mutant human MEKK2 PB1 domain | percent response, % at 10 µM | bead flow cytometry, Alexa488-MEK5 binding to MEKK2 mutant | 0.35% of 290,000 active; in the data active = percent response above about 24%, passing the limit was not always enough
# IMP-1 inh: inhibitors of Pseudomonas aeruginosa IMP-1 metallo-beta-lactamase; purified IMP-1, nitrocefin hydrolysis, epi-absorbance fluorescence; inhibition, % at 5.6 µM; 0.45% of 290,000 active; AID 1556;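 active = inhibition above the mean plus 3 SD of all compounds in the same screening run, cut at about 4.5% in these data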
#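 System – purified recombinant IMP-1 beta-lactamase · Input – IMP-1 dispensed at 0.2 nM · Timing – 15 min preincubation plus 25 min reaction at 25 °C · Signal – Epi-absorbance fluorescence, 480 nm excitation, 530 nm emission · Measure – percent IMP-1 inhibition derived from blank-referenced optical density · Controls – Enzyme-plus-DMSO low control, enzyme-free DMSO high control · Replication – singlicate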
# MEKK2wt PB1 HTS: raises or lowers MEK5 binding to wildtype human MEKK2 PB1 domain. bead flow cytometry, Alexa488-MEK5 binding to MEKK2 WT; actives lie on both sides. 1.1% of 290,000 active. Q9Y2U5. binding response (% of control), % at 10 µM; in the data active = binding response below about 67% or above about 130%
# MEKK2wt confirm: raises or lowers MEK5 binding to wildtype human MEKK2, retest. shares compounds with MEKK3 PB1 HTS. bead flow cytometry, Alexa488-MEK5 binding to MEKK2 WT; actives lie on both sides. binding response (% of control), % at 10 µM. 2.4% of 5,900 active. AID 1892; in the data active = binding response below about 16% or above about 210%; inactive = in between
# MEKK2mut-MEK5: signal of MEK5 binding to mutant human MEKK2, retest; shares compounds with MEKK3 PB1 HTS; bead flow cytometry, Alexa488-MEK5 binding to MEKK2 mutant; percent response, % at 10 µM; 2% of 5,900 active; in the data active = percent response mostly above about 71%, no sharp cut-off; inactive = mostly below about 38%;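 also: higher means compound restores mutant binding toward wildtype level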
# MEKK3 confirm: confirmation of inhibitors of MEK5 binding to human MEKK3; shares compounds with MEKK3 PB1 HTS; bead flow cytometry, Alexa488-MEK5 binding to MEKK3; active compounds read low; binding response (% of control), % at 10 µM; 1.8% of 5,900 active; AID 1894;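 active = binding response below 72% of control, or above a set upper limit, though filed actives all read lower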;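 also: lower values mean stronger disruption of MEK5 binding to MEKK3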
# Numbers stand for hits; - = inactive; . = no result shown; ! = not confirmed by another sample; [ ] = dose if it differs, or a comment. A selection: hits, their analogues and other compounds. The true share with any hit is near 3.4%.
SMILES,VIM-2 inhibitor,MEKK3 PB1 HTS,MEKK2mut PB1 HTS,IMP-1 inh,MEKK2wt PB1 HTS,MEKK2wt confirm,MEKK2mut-MEK5,MEKK3 confirm
COCCN(CC(=O)NCc1ccc(F)cc1)C(=O)CCC(=O)Nc1ccccn1,-,81[inhibitor],-,-,-,-,-,-
COc1ccc2oc(=O)cc(C)c2c1,-,.,.,-,.,.,.,.
COc1ccc(C)cc1NC(=O)c1ccc2c(c1)OCO2,-,-,-,-,-,.,.,.
Cc1ccc(C(=O)Nc2ccccc2)cc1S(=O)(=O)Nc1ccc(Cl)cn1,-,-,-,-,-,.,.,.
CCc1nc2ccc(C(=O)Nc3nnc(C)s3)cc2nc1CC,-,-,-,-,-,.,.,.
O=C(c1cnc2n(c1=O)CCS2)N1CCN(c2ccc(Cl)c(Cl)c2)CC1,-,-,-,-,-,.,.,.
CCc1ccc2nc(N(CCCN(C)C)C(=O)c3ccc(C(=O)c4ccccc4)cc3)sc2c1,-,-,32,-,186,-,-,-
COc1cccc(N2CC(C(=O)NNC(=O)c3ccc(Cl)cc3)CC2=O)c1 (configuration not stated),-,-,-,-,-,.,.,.
CC12C=CC3(O1)C(C(=O)N(c1ccccc1)C3C(=O)NC1CCCC1)C2C(N)=O (configuration not stated),-,20[inhibitor],-,-,29[inhibitor],-,-,-
COc1cc(C(=O)NC(=S)Nc2ccc([N+](=O)[O-])cc2)cc(OC)c1OC,-,141,-,4.6,-,-,-,-
Cc1ccc(C)c(NC(=O)CSc2cccc3cccnc23)c1,-,-,-,-,-,.,.,.
COc1cc(C=O)ccc1OC(=O)N1CCOCC1,-,-,-,-,-,.,.,.
Cc1ccc(NC(=O)CCN2C(=O)c3cccc4cccc(c34)C2=O)cc1,-,-,-,-,-,.,.,.
Cc1ccc(-n2nnc(-c3cccnc3)n2)cc1,.,78.0[inhibitor],-,.,-,-,-,-
COc1ccc(CNCC(O)(c2ccc(Cl)cc2)c2ccc(Cl)cc2)cc1,-,-,-,-,154.0,-,-,-
Cc1ccc(-c2csc3nc4c5ccccc5c(NCCCN5CCOCC5)nn4c(=O)c23)cc1,-,-,-,-,145,-,-,-
COc1ccc(C)c(S(=O)(=O)Nc2ccc(OCC(=O)O)cc2)c1,-,-,-,-,-,.,.,.
CCCCCCCCC[n+]1cccc2c3ccccc3ccc21,-,-,-,-,135.0,-,-,-
COc1ccc(OC)c(CNn2c(-c3cccc(C)c3)nc3ccccc3c2=O)c1,-,1.0[inhibitor],-,-,0.0[inhibitor],-,-,-
CC(=O)N=c1c(C#N)cc2c(=O)n3cccc(C)c3nc2n1CCCOC(C)C,-,-,-,-,46[inhibitor],-,-,-
Clc1ccc2c(c1)CCc1cccnc1C2=C1CCNCC1,-,-,-,-,144!,-,-,-
CC(=O)c1ccc(OCC(O)CN2CCOCC2)cc1 (configuration not stated),-,-,-,-,-,.,.,.
CCCCC1(CC(=O)OC)C(=O)N(c2ccccc2)N(c2ccccc2)C1=O,-,138,-,-,-,-,-,-
Cc1ccc(OCc2nnc(SCc3cc(=O)[nH]c4ccccc34)o2)cc1,-,-,-,-,-,.,.,.
O=c1[nH]ncn2cccc12,-,78.0[inhibitor],-,-,-,-,-,-
SMILES,VIM-2 inhibitor,MEKK3 PB1 HTS,MEKK2mut PB1 HTS,IMP-1 inh,MEKK2wt PB1 HTS,MEKK2wt confirm,MEKK2mut-MEK5,MEKK3 confirm
O=C(CSc1cccc[n+]1[O-])N1CCCc2ccccc21,-,-,-,-,25[inhibitor],-,-,-
CC1(C)CC2CC(C)(CN2S(=O)(=O)c2ccc(N)cc2)C1 (configuration not stated),-,-,-,-,-,.,.,.
COc1ccc(NC(C)=O)cc1S(=O)(=O)Nc1ccccc1C(=O)N1CCCC1,-,-,-,-,-,.,.,.
CCN(C(=O)c1ccccc1F)c1nc(-c2ccc(OC)cc2)cs1,-,-,-,-,-,.,.,.
Cc1ccc(O)c(C(=O)c2cnc3onc(-c4ccc(F)cc4)c3c2)c1,-,-,-,-,-,.,.,.
Cc1nn(C)cc1CNC(=O)c1cccc(Br)c1,-,122,-,-,-,-,-,-
O=C(Nc1ccc(Br)c(C(F)(F)F)c1)c1ccc(C(F)(F)F)cc1,-,-,-,-,139,-,-,-
COc1ccc(-c2noc(-c3ccccc3C(=O)Nc3cccnc3)n2)cc1OC,-,-,-,-,-,.,.,.
CC(C(=O)c1ccc(-c2ccccc2)cc1)[n+]1cccc(NC(=O)c2ccccc2)c1 (configuration not stated),-,-,62,-,224,-,-,-
CCOC(=O)CSC1=C(C#N)C(c2ccc(C)s2)CC(=O)N1 (configuration not stated),-,-,-,-,-,.,.,.
COc1ccc(-c2csc(N(CCCN(C)C)C(=O)c3ccccc3Cl)n2)cc1,-,-,28.0,-,138.0,-,70.0,-
CCN1C(c2ccccc2)=C(c2ccccc2)S/C1=C/C=C1\SC(=S)N(C)C1=O,-,37[inhibitor],-,-,-7.0,-,-,51
Cc1ccc(SC2CCN(C(=O)C3CCC(=O)N(C4CC4)C3)CC2)cc1 (configuration not stated),-,-,-,-,-,.,.,.
O=C(NCc1ccc2c(c1)OCO2)c1ccc(Br)cc1,-,-,-,-,-,.,.,.
O=C(Nc1cccc(-c2cccc(Cl)c2)c1)C1CCN(CC2CCOC2)CC1 (configuration not stated),-,-,41,-,151,-,-,-
CCc1ccc2nc(N(CCCN(C)C)C(=O)c3ccc(S(=O)(=O)N4CCCC4)cc3)sc2c1,-,-,-,-,135,-,-,-
S=C(NCCCN1CCOCC1)N1CCN(c2nc(-c3ccccc3)cs2)CC1,-,-,-,-,-,.,.,.
O=C(CSc1nnc(COc2ccccc2)o1)NCCc1ccccc1,-,-,-,-,-,.,.,.
CC(C)CCNC(=O)c1cnn2c(C(F)(F)F)cc(-c3ccco3)nc12,-,-,-,-,-,.,.,.
CCOc1ccccc1N(CC(=O)OC)S(=O)(=O)c1ccccc1,-,126.0,-,-,-,-,-,-
CCCNC(=O)CSc1nc2ccccc2c(=O)n1CCC,-,128,-,-,-,-,-,-
